Assay results from ChEMBL document CHEMBL3792296, “Synthesis and antiproliferative activity of 9-benzylamino-6-chloro-2-methoxy-acridine derivatives as potent DNA-binding ligands and topoisomerase II inhibitors” (Eur J Med Chem, 2016).
Active and inactive are the calls of the source. The calls are words filed in the database; no cut-off is given here.

Key:
A549 [1] = assay: Antiproliferative activity against human A549 cells after 48 hrs by MTT assay; type: functional, cell-based; conditions: A549, 48 h
Summary of the method: (§1)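 MTT assay: cells seeded at 4-8 × 10³ per well, incubated overnight at 37 °C in 5% CO₂, then given fresh medium with graded compound concentrations or equal DMSO for 48 h. MTT (5 mg/mL solution) added for a further 4 h, formazan dissolved in DMSO, absorbance read at 490 nm. Six cancer cell lines tested.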

MCF7 = assay: Antiproliferative activity against human MCF7 cells after 48 hrs by MTT assay; type: functional, cell-based; conditions: MCF7, 48 h; summary of the method: as §1
HeLa = assay: Antiproliferative activity against human HeLa cells after 48 hrs by MTT assay; type: functional, cell-based; summary of the method: as §1
[2] = Antiproliferative activity against human HCT116 cells after 48 hrs by MTT assay; type: functional, cell-based; conditions: HCT-116, 48 h; summary of the method: as §1
CCRF-CEM = assay: Antiproliferative activity against human CCRF-CEM cells after 48 hrs by MTT assay; type: functional, cell-based; summary of the method: as §1
[3] = molecular target: DNA topoisomerase 2-alpha (Homo sapiens) (UniProt P11388); assay: Inhibition of human recombinant topoisomerase 2-alpha expressed in Escherichia coli assessed as reduction in enzyme-mediated relaxation of supercoiled pBR322 DNA at 100 uM after 10 to 15 mins by agarose gel electrophoresis
DNA topoisomerase 2-alpha (Homo sapiens), sequence (P11388 whole entry): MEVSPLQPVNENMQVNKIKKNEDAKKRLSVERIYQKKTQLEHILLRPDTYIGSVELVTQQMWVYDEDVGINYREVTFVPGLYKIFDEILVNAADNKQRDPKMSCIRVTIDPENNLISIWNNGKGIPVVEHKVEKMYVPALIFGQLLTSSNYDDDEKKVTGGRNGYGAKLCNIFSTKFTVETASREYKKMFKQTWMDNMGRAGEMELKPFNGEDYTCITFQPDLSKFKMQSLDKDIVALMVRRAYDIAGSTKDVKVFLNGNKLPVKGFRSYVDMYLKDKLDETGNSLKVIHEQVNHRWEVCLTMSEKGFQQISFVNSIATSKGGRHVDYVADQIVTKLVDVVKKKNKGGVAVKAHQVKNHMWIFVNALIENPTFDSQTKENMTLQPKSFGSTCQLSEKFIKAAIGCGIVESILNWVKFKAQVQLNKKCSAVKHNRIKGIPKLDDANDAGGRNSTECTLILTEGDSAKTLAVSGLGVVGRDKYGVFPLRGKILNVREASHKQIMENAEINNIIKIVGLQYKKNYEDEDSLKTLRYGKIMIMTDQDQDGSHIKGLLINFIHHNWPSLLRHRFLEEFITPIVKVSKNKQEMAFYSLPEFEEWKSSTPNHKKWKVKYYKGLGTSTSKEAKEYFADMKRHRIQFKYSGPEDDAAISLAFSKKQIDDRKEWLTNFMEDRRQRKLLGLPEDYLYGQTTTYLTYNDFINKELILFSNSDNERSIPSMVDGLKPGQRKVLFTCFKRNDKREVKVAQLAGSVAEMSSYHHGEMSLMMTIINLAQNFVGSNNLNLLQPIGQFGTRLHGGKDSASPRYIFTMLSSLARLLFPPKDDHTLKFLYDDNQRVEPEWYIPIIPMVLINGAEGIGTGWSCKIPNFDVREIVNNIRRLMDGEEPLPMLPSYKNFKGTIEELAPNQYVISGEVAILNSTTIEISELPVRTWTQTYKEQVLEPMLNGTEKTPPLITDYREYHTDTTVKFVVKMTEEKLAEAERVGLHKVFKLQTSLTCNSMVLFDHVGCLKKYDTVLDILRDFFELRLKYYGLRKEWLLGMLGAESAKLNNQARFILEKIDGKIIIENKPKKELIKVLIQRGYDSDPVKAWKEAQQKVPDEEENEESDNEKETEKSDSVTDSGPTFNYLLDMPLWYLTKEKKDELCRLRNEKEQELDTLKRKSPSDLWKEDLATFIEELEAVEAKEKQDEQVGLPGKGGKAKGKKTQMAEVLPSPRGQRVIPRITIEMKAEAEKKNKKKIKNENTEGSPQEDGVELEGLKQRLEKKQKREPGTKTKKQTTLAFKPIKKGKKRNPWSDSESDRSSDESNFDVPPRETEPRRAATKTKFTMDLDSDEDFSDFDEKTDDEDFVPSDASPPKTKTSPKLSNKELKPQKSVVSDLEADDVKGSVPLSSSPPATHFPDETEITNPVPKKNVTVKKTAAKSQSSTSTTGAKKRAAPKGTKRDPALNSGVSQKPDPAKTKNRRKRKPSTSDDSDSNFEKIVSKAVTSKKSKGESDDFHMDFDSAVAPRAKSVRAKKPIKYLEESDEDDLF
Summary of the method: (§2)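 Relaxation of 500 ng supercoiled pBR322 by 1 unit human Topo I or Topo IIα, with or without compound, in 20 µL reaction buffer at 37 °C for 10-15 min. Reactions stopped with loading buffer, run on 0.8% agarose in TAE at 80 V for 30 min. Gels stained with ethidium bromide 2.5 µg/mL and viewed under UV.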

[4] = molecular target: DNA topoisomerase 2-alpha (Homo sapiens) (UniProt P11388); assay: Inhibition of human recombinant topoisomerase 2-alpha expressed in Escherichia coli assessed as reduction in enzyme-mediated relaxation of supercoiled pBR322 DNA at 10 to 50 uM after 10 to 15 mins by agarose gel electrophoresis; summary of the method: as §2
[5] = molecular target: T1, DNA topoisomerase 1 (Homo sapiens) (UniProt P11387); assay: Inhibition of human topoisomerase 1 assessed as reduction in enzyme-mediated relaxation of supercoiled pBR322 DNA at 50 to 100 uM after 10 to 15 mins by agarose gel electrophoresis; summary of the method: as §2
T1 sequence (whole entry): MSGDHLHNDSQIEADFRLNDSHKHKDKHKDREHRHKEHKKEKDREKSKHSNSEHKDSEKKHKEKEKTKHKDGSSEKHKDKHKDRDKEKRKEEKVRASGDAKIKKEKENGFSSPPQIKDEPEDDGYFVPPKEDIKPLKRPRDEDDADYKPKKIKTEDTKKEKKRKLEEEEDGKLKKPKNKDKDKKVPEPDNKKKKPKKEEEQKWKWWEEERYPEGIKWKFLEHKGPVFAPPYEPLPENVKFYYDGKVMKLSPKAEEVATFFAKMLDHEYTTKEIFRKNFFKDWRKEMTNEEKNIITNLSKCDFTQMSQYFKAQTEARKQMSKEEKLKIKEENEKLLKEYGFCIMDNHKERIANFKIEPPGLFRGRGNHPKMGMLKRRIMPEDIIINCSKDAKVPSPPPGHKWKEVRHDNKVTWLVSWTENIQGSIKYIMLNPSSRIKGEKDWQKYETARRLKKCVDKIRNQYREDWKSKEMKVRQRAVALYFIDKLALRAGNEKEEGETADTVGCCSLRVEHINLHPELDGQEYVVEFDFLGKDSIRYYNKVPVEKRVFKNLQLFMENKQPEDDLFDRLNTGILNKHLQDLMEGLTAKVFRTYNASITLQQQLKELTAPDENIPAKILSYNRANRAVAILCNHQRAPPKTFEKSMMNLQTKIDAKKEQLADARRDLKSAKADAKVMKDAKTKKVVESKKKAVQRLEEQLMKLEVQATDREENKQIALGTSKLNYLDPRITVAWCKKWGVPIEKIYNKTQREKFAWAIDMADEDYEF

Calf thymus DNA = assay: Binding affinity to calf thymus DNA after 5 mins by UV-vis spectrophotometry; type: nucleic-acid assay; conditions: Bos taurus
Summary of the method: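 ctDNA at 0-44 µM is added to compound at 10 µM final in Tris-HCl buffer (pH 7.4). UV-vis absorption spectra are recorded after 5 min standing. The binding constant K_b is taken from a plot of absorption data against DNA concentration.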

A549 [6] = assay: Induction of DNA damage in human A549 cells assessed as tail DNA at 10 uM after 24 hrs by propidium iodide staining based comet assay (reference value: 0.02%); type: cell-based
Summary of the method: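 Alkaline comet assay. About 10⁵ A549 cells per well incubated 12 h, then treated 24 h in serum-free medium against a DMSO control. Cells embedded in low-melting agarose, lysed 2 h, alkaline-unwound 0.5 h at 4 °C, electrophoresed at 300 mA for 25 min in the dark. Slides neutralized, PI-stained, 50 random cells scored for % tail DNA.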

Structure (SMILES) | IC50 (A549 [1]) [µM] | inhibition [3] | further results
COc1ccc2nc3cc(Cl)ccc3c(NCc3ccc(OC)c(F)c3)c2c1 | 0.95 | Active | IC50 (MCF7): 7.6 µM; IC50 (HeLa): 4.08 µM; IC50 [2]: 0.86 µM; IC50 (CCRF-CEM): 3.08 µM; inhibition [4]: Active
COc1ccc2nc3cc(Cl)ccc3c(NCc3ccccc3Br)c2c1 | 3 | Active | –
COc1ccc2nc3cc(Cl)ccc3c(NCc3ccc(Br)cc3)c2c1 | 3.26 | Active | –
COc1ccc2nc3cc(Cl)ccc3c(NCc3cc(F)c(OC)c(F)c3)c2c1 | 1.82 | Active | –
COc1ccc2nc3cc(Cl)ccc3c(NCc3ccc(OC)c(OC)c3)c2c1 | 2.56 | Active | inhibition [5]: Active
COc1ccc2nc3cc(Cl)ccc3c(NCc3ccccc3C(F)(F)F)c2c1 | 6.32 | Active | –
COc1ccc2nc3cc(Cl)ccc3c(NCc3ccc(F)c(F)c3)c2c1 | > 25 | Active | –
COc1ccc2nc3cc(Cl)ccc3c(NCc3ccc4c(c3)OCO4)c2c1 | 0.65 | Active | IC50 (MCF7): 10.3 µM; IC50 (HeLa): 7 µM; IC50 [2]: 1.62 µM; IC50 (CCRF-CEM): 2 µM; inhibition [4]: Active
COc1ccc2nc3cc(Cl)ccc3c(NCc3ccc(OC(F)F)cc3)c2c1 | 0.72 | Active | IC50 (MCF7): 9.95 µM; IC50 (HeLa): 4.41 µM; IC50 [2]: 1.16 µM; IC50 (CCRF-CEM): 6.87 µM; inhibition [4]: Active
COc1cccc2c1C(=O)c1c(O)c3c(c(O)c1C2=O)C[C@@](O)(C(=O)CO)C[C@@H]3O[C@H]1C[C@H](N)[C@H](O)[C@H](C)O1 [DOXORUBICIN] | 0.09 | – | IC50 (MCF7): 0.81 µM; IC50 (HeLa): 0.78 µM; IC50 (CCRF-CEM): 0.052 µM
COc1ccc2nc3cc(Cl)ccc3c(NCc3cccc(Cl)c3)c2c1 | 4.64 | Active | –
COc1ccc2nc3cc(Cl)ccc3c(NCc3ccc(Cl)cc3)c2c1 | 4.2 | Active | –
CCc1ccc(CNc2c3ccc(Cl)cc3nc3ccc(OC)cc23)cc1 | 2.58 | Active | inhibition [5]: Active
COc1ccc2nc3cc(Cl)ccc3c(NCc3ccc(F)cc3)c2c1 | 4.05 | Active | inhibition [5]: Active
COc1ccc2nc3cc(Cl)ccc3c(NCc3ccc(C(C)(C)C)cc3)c2c1 | 7.03 | Active | –
COc1ccc2nc3cc(Cl)ccc3c(NCc3ccc(C)cc3)c2c1 | 2.63 | Active | –
COc1cc(CNc2c3ccc(Cl)cc3nc3ccc(OC)cc23)cc(OC)c1 | 9.2 | Active | –
COc1ccc2nc3cc(Cl)ccc3c(NCc3cccc(F)c3)c2c1 | 4.19 | Active | –
COc1ccc2nc3cc(Cl)ccc3c(NCc3cccc(C(F)(F)F)c3)c2c1 | 0.16 | Active | IC50 (MCF7): 10.5 µM; IC50 (HeLa): 10.1 µM; IC50 [2]: 0.76 µM; IC50 (CCRF-CEM): 5.11 µM; inhibition [4]: Active
COc1ccc2nc3cc(Cl)ccc3c(NCc3cccc(C)c3)c2c1 | 2.22 | Active | –
COc1ccc2nc3cc(Cl)ccc3c(NCc3cc(OC)c(OC)c(OC)c3)c2c1 | 2.18 | Active | –
COc1ccc2nc3cc(Cl)ccc3c(NCc3ccccc3F)c2c1 | 2.82 | Active | –
COc1cc(NS(C)(=O)=O)ccc1Nc1c2ccccc2nc2ccccc12 [AMSACRINE] | 5.96 | – | IC50 (MCF7): 26.8 µM; IC50 (HeLa): 0.34 µM; IC50 [2]: 0.93 µM; IC50 (CCRF-CEM): 0.18 µM; Kb (Calf thymus DNA): 1.36 ×10⁵ /M
COc1cc([C@@H]2c3cc4c(cc3[C@@H](O[C@@H]3O[C@@H]5CO[C@@H](C)O[C@H]5[C@H](O)[C@H]3O)[C@H]3COC(=O)[C@H]23)OCO4)cc(OC)c1O [ETOPOSIDE] | 3.82 | – | IC50 (HeLa): 41.2 µM; IC50 [2]: 6.03 µM; IC50 (CCRF-CEM): 0.12 µM; inhibition [4]: Active; Activity (A549 [6]): 46.7%
COc1ccc2nc3cc(Cl)ccc3c(NCc3ccc(C(F)(F)F)cc3)c2c1 | 6.04 | Active | –
